From PubChem BioAssay
Most compounds without a hit are left out; they make up all but 2.8% or so of the library.
ARFGAP1 inh: inhibitors of rat ARFGAP1; Q62848; Arfgap1-stimulated ARF1 GTP hydrolysis, GDP FP detection; inhibition, % at 16.5 µM; hit rate 0.26% among 360,000; AID 651572;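 active = inhibition above a per-plate limit, mean inhibition of low control wells plus 3 SD, cut at about 25% in these data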;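 note: 0% = DMSO wells with enzyme and 100% = wells lacking Arfgap1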
Target sequence (Q62848 1-136 limits assumed): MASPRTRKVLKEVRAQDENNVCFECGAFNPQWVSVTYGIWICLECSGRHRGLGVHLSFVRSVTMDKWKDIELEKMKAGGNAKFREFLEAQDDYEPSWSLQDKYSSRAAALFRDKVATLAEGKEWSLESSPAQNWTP
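Repeats: one replicate per compound; assay system: rat Arfgap1 catalytic domain, aa 1-136; times: enzyme reaction 120 min at 25 °C after 20 min preincubation; detection: FP of antibody-bound GDP Alexa 633 tracer, ex 620/em 688 nm; benchmarks: high control wells lacking Arfgap1, low control full reaction with DMSO; reagent: human ARF1(Δ1-17)-GTP substrate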
PAFAH2 inh: inhibitors of human PAFAH2 | Q99487 | recombinant PAFAH2, FP-rhodamine activity probe, fluorescence polarization | inhibition, % at 3.39 µM | hit rate 0.99% among 340,000 | AID 492956;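 active = inhibition above the mean over all tested compounds plus 3 SD, cut at about 30% in these data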;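 note: inhibitors block probe labeling of enzyme so polarization drops; 0% = enzyme with DMSO and 100% = wells lacking PAFAH2 protein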
ASAP1 inh: inhibitors of human ASAP1 ArfGAP activity; Q9ULH1; ASAP1-stimulated ARF1 GTP hydrolysis, GDP FP detection; inhibition, % at 16.5 µM; hit rate 0.19% among 360,000; AID 624377; in the data active = inhibition above about 25%;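 note: 0% = vehicle with enzyme and substrate and 100% = no enzyme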
PAFAH1B3 FP inh: PAFAH1B3 (human) inhibition; Q15102; recombinant PAFAH1B3, FP-rhodamine probe, fluorescence polarization; inhibition, % at 3.39 µM; hit rate 0.28% among 340,000; AID 492972;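 active = inhibition above the screen-wide average of all tested compounds plus 3 SD, cut at about 25% in these data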;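 note: 0% = enzyme with DMSO only and 100% = wells lacking PAFAH1B3 protein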
PAFAH1B2 FP inh: inhibitors of human PAFAH1B2; inhibition, % at 3.39 µM; P68402; recombinant PAFAH1B2, FP-rhodamine activity probe, fluorescence polarization; hit rate 1.2% among 340,000;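 active = inhibition above the mean of all tested compounds plus 3 SD, cut at about 24% in these data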;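 note: 0% = enzyme with DMSO and 100% = wells lacking PAFAH1B2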
Target sequence (P68402 whole entry, looked up): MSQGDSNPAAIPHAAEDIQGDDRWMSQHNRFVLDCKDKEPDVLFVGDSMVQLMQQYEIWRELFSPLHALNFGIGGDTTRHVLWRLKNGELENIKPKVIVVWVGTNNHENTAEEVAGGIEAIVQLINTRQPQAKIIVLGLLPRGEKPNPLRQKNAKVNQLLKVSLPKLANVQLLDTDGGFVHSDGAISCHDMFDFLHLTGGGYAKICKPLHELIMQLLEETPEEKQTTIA
pPAFAH FP inh: inhibitors of human plasma PAF acetylhydrolase (pPAFAH) | recombinant pPAFAH, FP-rhodamine probe fluorescence polarization | inhibition, % at 3.39 µM | hit rate 1.5% among 330,000 | AID 463082 | Q13093;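 active = inhibition above the mean inhibition across the screen plus 3 SD, cut at about 25% in these data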;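 note: inhibitors block binding of the rhodamine activity-based probe so polarization drops; 0% = enzyme with DMSO and 100% = wells lacking pPAFAH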
Starred values were filed as active, the others as inactive; · = no result shown.

SMILES	ARFGAP1 inh	PAFAH2 inh	ASAP1 inh	PAFAH1B3 FP inh	PAFAH1B2 FP inh	pPAFAH FP inh
CC(=O)Nc1ccc(OCC(=O)NCc2ccccc2)cc1	-12.5	-5.9	-4.0	-4.4	-7.1	-1.5
Cc1ccc(C(=O)OCC(=O)N2c3ccccc3NC(=O)C2(C)C)cc1S(=O)(=O)N1CCCCC1	0.5	7.8	1.3	8.2	27.2*	3.8
CCOc1ccc(OC(=O)NC(c2ccccc2)C(Cl)(Cl)Cl)cc1 (stereo unspecified)	2.8	4.7	10.7	2.0	25.8*	0.8
CCOc1ccc(CCNC(=O)c2cccc(S(=O)(=O)N3CCN(C(C)=O)CC3)c2)cc1OCC	8.2	1.1	-8.9	2.9	0.2	0.1
COc1ccccc1NS(=O)(=O)c1ccc(N/N=C/c2ccccc2OCC(=O)O)c([N+](=O)[O-])c1	8.0	15.0	7.3	12.9	9.3	28.6*
CC1CCN(S(=O)(=O)c2cccc(C(=O)NCc3cccs3)c2)CC1	-6.3	4.6	8.8	0.5	27.4*	-2.3
Cc1cc(C)c(C#N)c(SCCS(=O)(=O)c2ccc(Cl)cc2)n1	-6.1	1.1	11.9	-3.6	29.2*	3.5
Cc1ccccc1NC(=O)c1cccc(NC(=O)c2c(C(=O)O)cccc2[N+](=O)[O-])c1	3.2	-2.0	-1.8	1.8	-8.2	1.6
CCOc1ccc(S(=O)(=O)NCCC(=O)N2CC(C)CC(C)C2)cc1 (stereo unspecified)	8.0	0.0	-0.7	7.1	1.5	4.1
CC(OC(=O)c1ccc(-n2cnnn2)cc1)C(=O)N(C)c1ccccc1 (stereo unspecified)	-1.1	8.0	4.2	8.6	3.1	·
COCOCCn1cc(CN2CCS(=O)(=O)N(Cc3ccc(-c4ccc(Cl)cc4)cc3)C(CC(C)C)C2=O)nn1 (stereo unspecified)	13.2	·	3.2	·	·	·
COC(=O)c1ccc2c(=O)n(CCN3CCOCC3)c(SCC(=O)Nc3ccccc3Cl)nc2c1	5.4	-3.7	3.6	7.1	3.5	3.9
COc1ccc(S(=O)(=O)N2CCCCC2)cc1NC(=O)Cc1cccs1	4.4	-2.7	-7.4	-3.4	-1.9	0.9
O=C(Oc1ccc(N(C(=O)c2ccncc2)S(=O)(=O)c2ccc(Cl)cc2)cc1)c1ccncc1	2.4	-3.6	7.6	7.7	28.9*	6.8
O=C(O)COc1ccc(Br)cc1C(c1c(C(=O)O)[nH]c2ccccc12)c1c(C(=O)O)[nH]c2ccccc12	·	20.1	·	6.8	53.1*	7.0
Cc1cc(S(=O)(=O)NC(=O)[C@H]2O[C@@H](n3cnc4c(N)ncnc43)[C@H](O)[C@@H]2O)ccc1Br	3.0	·	-16.9	·	·	·
CC1(O)C(=O)C=C2C=C(c3ccc(C#N)cc3)OC=C2C1=O (stereo unspecified)	·	·	·	·	·	56.5*
COc1ccc2nc(Nc3sc4c(c3C(N)=O)CCCC4)sc2c1	-4.9	-0.4	3.1	19.1	9.7	25.7*
Cc1ccc(S(=O)(=O)Oc2cccc([N+](=O)[O-])c2)cc1	15.4	0.7	9.8	-1.7	24.9*	·
Cc1ccc(/C=N/OC(=O)c2nn(C)cc2Cl)cc1	3.4	13.4	5.0	2.2	28.3*	-0.2
CCc1ccc(-n2c(C)n[nH]c2=S)cc1	15.0	8.1	-5.7	5.8	-2.3	-3.0
NS(=O)(=O)c1ccc(CCNC(=O)C(=O)C2C(=O)Nc3ccccc32)cc1 (stereo unspecified)	-1.8	-2.9	-8.9	5.3	-2.3	-0.9
CCN1C(=O)[C@H]2[C@@H](c3ccc(-c4ccccc4)cc3)N[C@@](C)(C(=O)OC)[C@H]2C1=O	-3.3	1.8	5.5	1.1	1.5	2.9
O=C(O)c1cc(N/N=C/c2ccc(-c3ccc(F)cc3)o2)ccc1Cl	-10.9	-0.4	14.8	4.7	4.9	31.3*
COc1ccc([C@H]2CC(=O)C[C@@H](CCn3nnc4ccccc43)O2)cc1	-3.6	·	8.1	·	·	·
CCCCc1ccc(C2C3=C(CC(C)(C)CC3=O)NC3=C2C(=O)c2ccccc23)cc1 (stereo unspecified)	7.7	-6.8	-7.6	15.8	-4.5	26.8*
COc1ccc(-c2ccc(S(=O)(=O)N3CCCC3)cc2)cc1	1.1	-0.6	-9.9	9.2	4.7	25.5*
O=S(=O)(Nc1cccc(Cl)c1)c1ccc2oc(=S)[nH]c2c1	7.8	9.6	-9.7	2.2	12.3	31.8*
